Results on 26 compounds are retold here after ChEMBL document CHEMBL1145986, “Dual protein farnesyltransferase-geranylgeranyltransferase-I inhibitors as potential cancer chemotherapeutic agents” (J Med Chem, 2003).

Bounds are passed on as bounds.

For assay [1], the target named is T1, Protein farnesyltransferase (Homo sapiens, UniProt P49354+P49356). The assay is described as follows: Concentration required to inhibit recombinant human farnesyltransferase (FTase) catalyzed incorporation of [3H]FPP into recombinant Ras-CVIM. Type of assay: protein-complex assay.
For assay [2], the target named is T2, Geranylgeranyl transferase type I (Homo sapiens, UniProt P49354+P53609). In words: Concentration required to inhibit recombinant human geranylgeranyl transferase type I (GGTase-I) catalyzed incorporation of [3H]GGPP to the C-terminus of human K-Ras. Type of assay: protein-complex assay. The method, boiled down:
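Human GGTase-I transferring [3H]GGPP onto a biotinylated peptide matching the human K-Ras C-terminus. IC50 is the concentration giving 50% inhibition of incorporation. For the GGPP-competition check, IC50 was also determined at 20, 100 and 500 nM GGPP. Data with n > 2 are given as mean ± SEM.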

Assay [3] deals with Protein farnesyl/geranylgeranyl transferase (Homo sapiens, UniProt P49354+P49356+P53609). The assay is described as follows: Inhibition of K-Ras processing, farnesylation and/or geranylgeranylation in human PSN1 cells. It counts as functional, cell-based. The essentials:
(§1)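 PSN-1 pancreatic carcinoma cells were exposed to inhibitor for 24 h. Lysates were run on SDS-PAGE and Western blotted with antibodies to hDJ2, Rap1a or K-Ras. Unprocessed and prenylated forms were told apart by their different electrophoretic mobility.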

For assay [4], the target named is T2, Geranylgeranyl transferase type I. In words: Inhibition of Rap1a protein geranylgeranylation in human PSN1 cells. Type of assay: functional, cell-based. The method, boiled down: as §1
Assay [5] addresses T1, Protein farnesyltransferase. In words: Inhibition of hDJ2 protein farnesylation. Type of assay: functional. The essentials:
as §1

For `CCC1(c2cccc(Oc3cc(Cc4cncn4C)ccc3C#N)c2)CCCCN(C)C1=O` (stereo unspecified), the IC50 (commonly the concentration that gives 50% inhibition) in assay [1] was determined as 0.6 nM; in assay [2], 10 nM.
Turning to `N#Cc1ccc(Cn2ccnc2)cc1Oc1cccc(C2CCCCNC2=O)c1` (stereo unspecified), the IC50 in assay [1] was 41 nM; in assay [2], 1200 nM.
Turning to `CCC1(c2cccc(Oc3cc(C(C)(N)c4cncn4C)ccc3C#N)c2)CCCCN(C)C1=O` (stereo unspecified), the IC50 in assay [1] was found to be 0.38 nM; in assay [2], 5.1 nM.
As to `CCC1(c2cccc(Oc3cc(Cc4cnc[nH]4)ccc3C#N)c2)CCCCN(C)C1=O` (stereo unspecified), the IC50 came out at 13 nM in assay [1] and 12 nM in assay [2].
`CCC1(c2cccc(Oc3cc(C(=O)c4cncn4C)ccc3C#N)c2)CCCCN(C)C1=O` (stereo unspecified): the IC50 is 1800 nM in assay [1] and 10000 nM in assay [2].
With `CC[C@@]1(c2cccc(Oc3cc(Cn4ccnc4)ccc3C#N)c2)CCCCN(C)C1=O`, the IC50 in assay [1] amounted to 1.4 nM; in assay [2] it was 5.8 nM.
The corresponding values for `CC[C@]1(c2cccc(Oc3cc(Cn4ccnc4)ccc3C#N)c2)CCCCN(C)C1=O` are 5.3 nM and 25 nM.
Regarding `CC[C@@]1(c2cccc(Oc3cc([C@](C)(N)c4cncn4C)ccc3C#N)c2)CCCCN(C)C1=O`, the EC50 (as a rule, the concentration giving half of the maximal effect) is 340 nM in assay [3], 470 nM in assay [4] and 2.1 nM in assay [5]. Besides, in assay [2], the IC50 amounted to 3.6 nM.
On to `CN1CCCC[C@@](CCC(F)(F)F)(c2cccc(Oc3cc([C@](C)(N)c4cncn4C)ccc3C#N)c2)C1=O`, for which the figures for the concentration for a half-maximal effect (EC50) in assay [3], in assay [4] and in assay [5] were 207 nM, 47 nM and 3.1 nM, respectively. Moreover, the IC50 in assay [1] is 0.19 nM; in assay [2], 2.5 nM.
As for `CCC[C@@]1(c2cccc(Oc3cc([C@](C)(N)c4cncn4C)ccc3C#N)c2)CCCCN(C)C1=O`, the EC50 in assay [3] was found to be 100 nM; in assay [4], 220 nM; in assay [5], 0.9 nM. The results for the IC50 in assay [1] and in assay [2] were 0.46 nM and 2.9 nM, respectively.
As for `CN1CCCCC(c2cccc(Oc3cc(Cn4ccnc4)ccc3C#N)c2)C1=O` (stereo unspecified), the IC50 was found to be 61 nM in assay [1] and 560 nM in assay [2].
The corresponding values for `CCC1(c2cccc(Oc3cc(C(C)(O)c4cncn4C)ccc3C#N)c2)CCCCN(C)C1=O` (stereo unspecified) are 1.2 nM and 13 nM.
For the compound `CN1CCCC[C@@H](c2cccc(Oc3cc([C@](C)(N)c4cncn4C)ccc3C#N)c2)C1=O`, the IC50 in assay [1] came to 11 nM; in assay [2] it was 92 nM.
In the case of `CCC1(c2cccc(Oc3cc(Cn4ccnc4)ccc3C#N)c2)CCCCNC1` (stereo unspecified), the IC50 in assay [1] amounted to 100 nM; in assay [2], 280 nM.
Take `CCC1(c2cccc(Oc3cc(Cn4ccnc4)ccc3C#N)c2)CCCCNC1=O` (stereo unspecified): the values for the IC50 in assay [1] and in assay [2] were 1.3 nM and 20 nM, respectively.
Turning to `CN1CCCC[C@@](CCC2CC2)(c2cccc(Oc3cc([C@](C)(N)c4cncn4C)ccc3C#N)c2)C1=O`, the values for the EC50 in assay [3], in assay [4] and in assay [5] were 1290 nM, above 1000 nM and 11 nM, respectively. For the same compound, the results for the IC50 in assay [1] and in assay [2] were 0.18 nM and 0.81 nM, respectively.
For the compound `CN1CCCC[C@@](C)(c2cccc(Oc3cc([C@](C)(N)c4cncn4C)ccc3C#N)c2)C1=O`, the results for the concentration for a half-maximal effect (EC50) in assay [3], in assay [4] and in assay [5] were 3730 nM, 3990 nM and 26 nM, respectively. The results for the IC50 in assay [1] and in assay [2] were 0.41 nM and 30 nM, respectively.
As to `CCC1(c2cccc(Oc3cc(C(N)c4cncn4C)ccc3C#N)c2)CCCCN(C)C1=O` (stereo unspecified), the IC50 was determined as 0.19 nM in assay [1] and 8 nM in assay [2].
Turning to `CC[C@]1(c2cccc(Oc3cc([C@@](C)(N)c4cncn4C)ccc3C#N)c2)CCCCN(C)C1=O`, the values for the EC50 in assay [3], in assay [4] and in assay [5] were 8000 nM, 3200 nM and 120 nM, respectively. For the same compound, the figures for the IC50 in assay [1] and in assay [2] were 7.6 nM and 54 nM, respectively.
As to `CCC1(c2cccc(Oc3cc(Cn4ccnc4)ccc3C#N)c2)CCCCN(C(C)=O)C1` (stereo unspecified), the IC50 in assay [1] was determined as 1.9 nM; in assay [2], 8.9 nM.
For `CCC1(c2cccc(Oc3cc(C(O)c4cncn4C)ccc3C#N)c2)CCCCN(C)C1=O` (stereo unspecified), the half-inhibitory concentration (IC50) in assay [1] stood at 2 nM; in assay [2], 17 nM.
For `CN1CCCC[C@@](CC2CC2)(c2cccc(Oc3cc([C@](C)(N)c4cncn4C)ccc3C#N)c2)C1=O`, the EC50 worked out at 220 nM in assay [3], 87 nM in assay [4] and 1.5 nM in assay [5]. Besides, the IC50 in assay [1] turned out to be 0.3 nM; in assay [2], 2.1 nM.
As to `CCCC[C@@]1(c2cccc(Oc3cc([C@](C)(N)c4cncn4C)ccc3C#N)c2)CCCCN(C)C1=O`, the EC50 in assay [3] was found to be 320 nM; in assay [4], 250 nM; in assay [5], 4 nM. The concentration for half-maximal inhibition (IC50) in assay [1] was 0.12 nM; in assay [2], 1.4 nM.
As for `CCC1(c2cccc(Oc3cc(Cn4ccnc4)ccc3C#N)c2)CCCCN(C)C1=O` (racemic), the figures for the IC50 in assay [1] and in assay [2] were 3 nM and 7.2 nM, respectively.
As for `CC[C@]1(c2cccc(Oc3cc([C@](C)(N)c4cncn4C)ccc3C#N)c2)CCCCN(C)C1=O` (stereo in doubt), the EC50 in assay [3] is 1900 nM; in assay [4], 720 nM; in assay [5], 11 nM. For the same compound, the results for the IC50 in assay [1] and in assay [2] were 1.5 nM and 4.5 nM, respectively.
Take `CC[C@@]1(c2cccc(Oc3cc([C@@](C)(N)c4cncn4C)ccc3C#N)c2)CCCCN(C)C1=O` (stereo in doubt): the results for the EC50 in assay [3], in assay [4] and in assay [5] were 230 nM, 140 nM and 6 nM, respectively. Besides, the IC50 amounted to 0.36 nM in assay [1] and 13 nM in assay [2].
